ChEMBL document CHEMBL2146386, “Hispolon attenuates balloon-injured neointimal formation and modulates vascular smooth muscle cell migration via AKT and ERK phosphorylation” (J Nat Prod, 2012)
Converted amounts (≈) assume the structure as drawn. The source made the active and inactive calls. No cut-off for these calls is given here.

Columns and labels:
[1] = molecular target: Focal adhesion kinase 1 (Rattus norvegicus) (UniProt O35346); assay: Inhibition of FAK-mediated FBS-induced migration of rat A10 cells at 15 and 20 ug/mL after 18 hrs by transwell assay; assay type: cell-based
Method in brief: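 Trans-well chambers with 6.5 mm polycarbonate filters, 8 μm pores. A10 VSMC (4 × 10^5 mL−1) with 0–20 μg/mL in serum-free DMEM were placed in the upper chamber for 18 h at 37 °C. Cells on the lower filter surface were methanol-fixed, Giemsa-stained and counted at 200× in 10 random fields. Three experiments in duplicate.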

A10 [2] = assay: Upregulation of TIMP1 expression in rat A10 cells after 24 hrs by Western blot analysis; assay type: functional, cell-based
Method in brief: (§1)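 A10 VSMC in six-well plates incubated 24 h with 10, 15 and 20 μg/mL in DMEM containing 15% FBS, with 15% FBS as control. Lysed in SDS/DTT buffer at 95 °C. Western blot on PVDF used specific antibodies (p-AKT, PI3K, p-FAK, TIMP-1, TIMP-2), β-actin loading control, ECL detection, and densitometry relative to control as 100%.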

Rattus norvegicus [3] = assay: Antirestenotic activity in Sprague-Dawley rat assessed as reduction in balloon injury-induced neointimal:[…] area ratio in carotid artery at 20 mg/mL, administered topically measured after 2 weeks by hematoxylin and eosin staining method relative to vehicle-treated control; assay type: functional; parameters: scale not given: the % may be the effect or the level left
Method in brief: (§2)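 Male Sprague–Dawley rats (350–400 g) underwent carotid balloon injury, 8 per group: untreated injury control or a 10 or 20 mg/mL solution. Sham controls were included. Vessels were embedded, cut into 10 μm sections and stained with H&E. The neointimal:media area ratio was measured by computerized image analysis. Two separate experiments.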

A10 [4] = assay: Antiproliferative activity against rat A10 cells at 5 to 25 ug/mL after 24 hrs by MTT assay relative to control; assay type: cell-based; conditions: a10, 24 h
Method in brief: (§3)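 A10 rat aortic VSMC seeded at 1 × 10^4 cells/well in DMEM with 10% FBS for 24 h, washed, then exposed for 24 h to 10% FBS alone or serial dilutions (5–40 μg/mL). MTT added (3 mg/mL stock in PBS) for 2 h at 37 °C, formazan dissolved in DMSO, absorbance read at 570 nm. Three separate experiments.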

[5] = molecular target: Focal adhesion kinase 1 (Rattus norvegicus) (UniProt O35346); assay: Inhibition of FAK-mediated ERK1 phosphorylation in rat A10 cells after 30 mins by Western blot analysis; assay type: cell-based
Method in brief: (§4)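 Western blot of A10 VSMC after 30 min exposure to 10, 15 and 20 μg/mL, probed for phosphorylated ERK1/2 alongside total ERK1/2. Serum-stimulated cells served as comparison. ECL detection.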

A10 [6] = assay: Antiproliferative activity against rat A10 cells at 30 to 40 ug/mL after 24 hrs by MTT assay relative to control; assay type: cell-based; conditions: a10, 24 h; method in brief: as §3
A10 [7] = assay: Induction of apoptosis in rat A10 cells assessed as sub-G1 cells at 10 to 40 ug/mL after 24 hrs by PI-staining based flow cytometric analysis relative to vehicle-treated control; assay type: cell-based; conditions: a10, 24 h
Method in brief: (§5)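 A10 VSMC treated 24 h with 10–60 μg/mL in 15% FBS, with […] alone as control. Cells harvested with trypsin-EDTA, fixed in 70% ethanol and stained with propidium iodide plus RNase A and Nonidet P-40 for at least 30 min on ice in the dark. Three experiments.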

A10 [8] = assay: Upregulation of TIMP2 expression in rat A10 cells after 24 hrs by Western blot analysis; assay type: functional, cell-based; method in brief: as §1
Rattus norvegicus [9] = assay: Antirestenotic activity in Sprague-Dawley rat assessed as reduction in balloon injury-induced PCNA expression in carotid artery at 10 and 20 mg/mL, administered topically measured after 2 weeks by immunohistochemistry
A10 [10] = assay: Antiproliferative activity against rat A10 cells after 24 hrs by MTT assay; assay type: cell-based; method in brief: as §3
[11] = molecular target: Focal adhesion kinase 1 (Rattus norvegicus) (UniProt O35346); assay: Inhibition of FAK in rat A10 cells assessed as inhibition of serum-induced PI3K expression after 24 hrs by Western blot analysis; assay type: cell-based; method in brief: as §1
[12] = molecular target: Focal adhesion kinase 1 (Rattus norvegicus) (UniProt O35346); assay: Inhibition of FAK-mediated […] activity in rat A10 cells after 24 hrs by zymographic analysis; assay type: cell-based
Method in brief: (§6)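 Culture medium of A10 VSMC treated 24 h was electrophoresed (120 V, 90 min) in 10% SDS-PAGE with 0.1% gelatin. Gels were washed in 2.5% Triton X-100, then incubated overnight (12–15 h) at 37 °C in 40 mM Tris-HCl pH 8.0 with 10 mM CaCl2 and 1% NaN3. Stained with Coomassie blue and destained.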

[13] = molecular target: Focal adhesion kinase 1 (Rattus norvegicus) (UniProt O35346); assay: Inhibition of FAK-mediated FBS-induced cell migration of rat A10 cells at 10 ug/mL after 18 hrs by scratch-wound assay; assay type: cell-based
Method in brief: (§7)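 A10 VSMC (3 × 10^4) grown to 80–90% confluence in six-well plates, and the monolayer centre scraped with a micropipet tip. After a PBS wash, cells were exposed to 10, 15 or 20 μg/mL and photographed at 18 h. Cells crossing lines drawn at the original wound edges were counted in six random fields per triplicate treatment. Three experiments.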

[14] = molecular target: Focal adhesion kinase 1 (Rattus norvegicus) (UniProt O35346); assay: Inhibition of FAK-mediated FBS-induced cell migration of rat A10 cells at 15 ug/mL after 18 hrs by scratch-wound assay; assay type: cell-based; method in brief: as §7
A10 [15] = assay: Induction of cell cycle arrest in rat A10 cells assessed as S phase cells at 10 to 40 ug/mL after 24 hrs by PI-staining based flow cytometric analysis relative to vehicle-treated control; conditions: a10, 24 h; method in brief: as §5
Rattus norvegicus [16] = assay: Antirestenotic activity in Sprague-Dawley rat assessed as reduction in balloon injury-induced neointimal:[…] area ratio in carotid artery at 10 mg/mL, administered topically measured after 2 weeks by hematoxylin and eosin staining method relative to vehicle-treated control; assay type: functional; parameters: scale not given: the % may be the effect or the level left; method in brief: as §2
[17] = molecular target: Focal adhesion kinase 1 (Rattus norvegicus) (UniProt O35346); assay: Inhibition of FAK phosphorylation in rat A10 cells after 24 hrs by Western blot analysis; assay type: cell-based; method in brief: as §1
[18] = molecular target: Focal adhesion kinase 1 (Rattus norvegicus) (UniProt O35346); assay: Inhibition of FAK in rat A10 cells assessed as inhibition of serum-induced AKT phosphorylation after 24 hrs by Western blot analysis; assay type: cell-based; method in brief: as §1
[19] = molecular target: Focal adhesion kinase 1 (Rattus norvegicus) (UniProt O35346); assay: Inhibition of FAK-mediated FBS-induced cell migration of rat A10 cells at 20 ug/mL after 18 hrs by scratch-wound assay; assay type: cell-based; method in brief: as §7
[20] = molecular target: Focal adhesion kinase 1 (Rattus norvegicus) (UniProt O35346); assay: Inhibition of FAK-mediated MMP2 activity in rat A10 cells after 24 hrs by zymographic analysis; assay type: cell-based; method in brief: as §6
[21] = molecular target: Focal adhesion kinase 1 (Rattus norvegicus) (UniProt O35346); assay: Inhibition of FAK-mediated ERK2 phosphorylation in rat A10 cells after 30 mins by Western blot analysis; assay type: cell-based; method in brief: as §4

Focal adhesion kinase 1 (Rattus norvegicus), sequence (O35346 whole entry): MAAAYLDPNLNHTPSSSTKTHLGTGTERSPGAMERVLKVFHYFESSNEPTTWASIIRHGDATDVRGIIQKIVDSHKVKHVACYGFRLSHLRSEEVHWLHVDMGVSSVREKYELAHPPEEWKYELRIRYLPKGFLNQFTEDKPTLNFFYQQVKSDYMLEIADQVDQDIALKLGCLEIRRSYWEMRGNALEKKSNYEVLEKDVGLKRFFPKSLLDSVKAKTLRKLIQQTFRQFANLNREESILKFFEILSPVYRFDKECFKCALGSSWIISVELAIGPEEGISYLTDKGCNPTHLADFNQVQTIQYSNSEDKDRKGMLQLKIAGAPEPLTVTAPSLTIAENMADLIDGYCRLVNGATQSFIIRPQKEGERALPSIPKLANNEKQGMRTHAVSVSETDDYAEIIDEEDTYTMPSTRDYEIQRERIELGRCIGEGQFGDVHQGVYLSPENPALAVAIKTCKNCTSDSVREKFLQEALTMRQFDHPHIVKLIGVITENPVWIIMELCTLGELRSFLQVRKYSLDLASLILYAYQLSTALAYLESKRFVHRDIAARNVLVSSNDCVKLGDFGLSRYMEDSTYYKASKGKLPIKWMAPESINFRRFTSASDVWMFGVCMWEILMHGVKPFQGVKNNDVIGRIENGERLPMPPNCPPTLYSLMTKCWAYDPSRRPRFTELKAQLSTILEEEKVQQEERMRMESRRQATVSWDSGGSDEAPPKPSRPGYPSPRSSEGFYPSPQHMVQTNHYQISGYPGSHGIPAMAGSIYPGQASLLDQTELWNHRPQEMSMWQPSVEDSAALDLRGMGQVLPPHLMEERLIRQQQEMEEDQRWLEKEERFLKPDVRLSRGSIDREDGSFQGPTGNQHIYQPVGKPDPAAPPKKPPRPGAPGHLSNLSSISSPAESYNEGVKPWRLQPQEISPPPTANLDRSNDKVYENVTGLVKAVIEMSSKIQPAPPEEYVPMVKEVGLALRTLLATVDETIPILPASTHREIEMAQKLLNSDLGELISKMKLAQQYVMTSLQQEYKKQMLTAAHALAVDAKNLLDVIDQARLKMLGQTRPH

inhibition [1]: Active
inhibition [5]: Dose-dependent effect
inhibition [11]: Dose-dependent effect
inhibition [12]: Dose-dependent effect
inhibition [13]: 12%
inhibition [14]: 6.51%
inhibition [17]: Dose-dependent effect
inhibition [18]: Dose-dependent effect
inhibition [19]: 43.2%
inhibition [20]: Dose-dependent effect
inhibition [21]: Dose-dependent effect
Compound: CC(=O)/C=C(O)/C=C/c1ccc(O)c(O)c1 [HISPOLON]
Activity (A10 [2]): Dose-dependent effect
Activity (Rattus norvegicus [3]): 58%
Activity (A10 [4]): < 10%
Activity (A10 [6]): Toxic
Activity (A10 [7]): Non-toxic
Activity (A10 [8]): Dose-dependent effect
Activity (Rattus norvegicus [9]): Active
IC50 (A10 [10]; Rattus norvegicus, A10, 24 h): 37 µg/mL (≈ 168 µM)
Activity (A10 [10]; rat, a10, 24 h): Dose-dependent effect
Activity (A10 [15]): Non-toxic
Activity (Rattus norvegicus [16]): 25%
